# Laboratory results taken from ChEMBL document CHEMBL1125542, “Dihydropyrimidine calcium channel blockers. 4. Basic 3-substituted-4-aryl-1,4-dihydropyrimidine-5-carboxylic acid esters. Potent antihypertensive agents” (J Med Chem, 1992).
# Species on record: Oryctolagus cuniculus
# Assay: In vitro inhibition of potassium-contracted rabbit aorta strips
# Format: functional
# How it was run: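 Rabbit thoracic aorta strips contracted with potassium chloride (100 mM) in the presence of calcium. IC50 is the drug concentration giving 50% relaxation, reported with 95% confidence intervals.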
row,Compound,IC50
1,CC1=C(C(=O)OC(C)C)C(c2cccc([N+](=O)[O-])c2)N(C(=O)O[C@H](C)CN(C)Cc2ccccc2)C(=O)N1 (some centres not stated),64 nM
2,CC1=C(C(=O)OC(C)C)C(c2ccccc2C(F)(F)F)N(C(=O)OC2CCCN(Cc3ccccc3)C2)C(=O)N1 (configuration not stated),130 nM
3,CC1=C(C(=O)OC(C)C)C(c2ccccc2C(F)(F)F)N(C(=O)O[C@H]2CCN(Cc3ccccc3)C2)C(=O)N1 (some centres not stated),790 nM
4,CC1=C(C(=O)OC(C)C)C(c2ccccc2C(F)(F)F)N(C(=O)OC2CCN(Cc3ccccc3)CC2)C(=O)N1 (configuration not stated),50 nM
5,CC1=C(C(=O)OC(C)C)C(c2cccc([N+](=O)[O-])c2)N(C(=O)O[C@@H](C)CN(C)Cc2ccccc2)C(=O)N1 (some centres not stated),57 nM
6,CCOC(=O)C1=C(C)N=C(S)NC1c1cccc([N+](=O)[O-])c1 (configuration not stated),> 1000 nM
7,CC1=C(C(=O)OC(C)C)C(c2ccccc2C(F)(F)F)N(C(=O)O[C@@H]2CCN(Cc3ccccc3)C2)C(=O)N1 (some centres not stated),360 nM
8,CC1=C(C(=O)OC(C)C)C(c2ccccc2C(F)(F)F)N(CCC2CCN(Cc3ccccc3)CC2)C(S)=N1 (configuration not stated),120 nM
9,CCOC(=O)C1=C(COCCN)NC(C)=C(C(=O)OC)C1c1ccccc1Cl (configuration not stated) [AMLODIPINE],3 nM
10,CC1=NC(=S)N(C(=O)OC2CCN(Cc3ccc(F)cc3)CC2)[C@@H](c2ccccc2C(F)(F)F)/C1=C(\O)OC(C)C,> 1000 nM
11,CC1=C(C(=O)OC(C)C)C(c2ccccc2C(F)(F)F)N(C(=O)OC2CCN(Cc3ccc(Cl)cc3)CC2)C(=O)N1 (configuration not stated),55 nM
12,CCCN1C(S)=NC(C)=C(C(=O)OC2CCN(Cc3ccccc3)CC2)C1c1ccccc1C(F)(F)F (configuration not stated),> 1000 nM
13,CCO/C(O)=C1\C(C)=NC(=S)N(C(=O)OC(C)C)C1c1ccccc1C(F)(F)F (configuration not stated),50 nM
14,CC1=C(C(=O)OCC(C)C)C(c2ccccc2C(F)(F)F)N(C(=O)OC2CCN(Cc3ccccc3)CC2)C(=O)N1 (configuration not stated),98 nM
15,CC1=C(C(=O)OC(C)C)C(c2cccc([N+](=O)[O-])c2)N(CCCN(C)Cc2ccccc2)C(S)=N1 (configuration not stated),72 nM

# Now from value to molecule:
row,IC50,Compound
1,41 nM,CCOC(=O)N1C(=S)N=C(C)/C(=C(/O)OCC)C1c1ccccc1C(F)(F)F (configuration not stated)
2,34 nM,CCOC(=O)N1C(=S)N=C(C)/C(=C(/O)OCCN(C)Cc2ccccc2)C1c1cccc([N+](=O)[O-])c1 (configuration not stated)
3,29 nM,CCO/C(O)=C1\C(C)=NC(=S)N(C(=O)OCCN(C)Cc2ccccc2)C1c1cccc([N+](=O)[O-])c1 (configuration not stated)
4,23 nM,CCO/C(O)=C1\C(C)=NC(=S)N(C(=O)OCCN(C)Cc2ccccc2)C1c1ccccc1C(F)(F)F (configuration not stated)
5,22 nM,CCOC(=O)N1C(=S)N=C(C)/C(=C(/O)OCCN(C)Cc2ccccc2)C1c1ccccc1C(F)(F)F (configuration not stated)
6,17 nM,CCOC(=O)N1C(=S)N=C(C)/C(=C(/O)OCC)C1c1cccc([N+](=O)[O-])c1 (configuration not stated)
7,15 nM,CC1=NC(=S)N(C(=O)OC2CCN(Cc3ccc(F)cc3)CC2)[C@H](c2ccccc2C(F)(F)F)/C1=C(\O)OC(C)C
8,12 nM,CC1=C(C(=O)OC(C)C)C(c2cccc([N+](=O)[O-])c2)N(C(=O)OC2CCN(Cc3ccccc3)CC2)C(=O)N1 (configuration not stated)
9,9 nM,CCO/C(O)=C1\C(C)=NC(=S)N(C(=O)OC2CCN(Cc3ccccc3)CC2)C1c1ccccc1C(F)(F)F (configuration not stated)
10,8 nM,CC1=C(C(=O)OC(C)C)C(c2ccccc2[N+](=O)[O-])N(C(=O)OC2CCN(Cc3ccccc3)CC2)C(=O)N1 (configuration not stated)
11,7 nM,CC1=NC(=S)N(C(=O)OC2CCN(Cc3ccc(F)cc3)CC2)C(c2ccccc2C(F)(F)F)/C1=C(\O)OC(C)C (configuration not stated)
12,5 nM,CC1=NC(=S)N(C(=O)OC2CCN(Cc3ccccc3)CC2)C(c2ccccc2C(F)(F)F)/C1=C(\O)OC(C)C (configuration not stated)
13,5 nM,CC1=NC(=S)N(C(=O)OC2CCN(Cc3ccccc3)CC2)C(c2ccccc2Cl)/C1=C(\O)OC(C)C (configuration not stated)
14,4 nM,CC1=NC(=S)N(C(=O)OC2CCN(Cc3ccccc3)CC2)C(c2cccc([N+](=O)[O-])c2)/C1=C(\O)OC(C)C (configuration not stated)
15,2 nM,CCO/C(O)=C1\C(C)=NC(=S)N(C(=O)O[C@H]2CCN(Cc3ccccc3)C2)C1c1ccccc1C(F)(F)F (some centres not stated)
16,2 nM,CC1=NC(=S)N(C(=O)OC2CCN(Cc3ccccc3)CC2)C(c2ccccc2[N+](=O)[O-])/C1=C(\O)OC(C)C (configuration not stated)

# Species on record: Oryctolagus cuniculus
# Assay: In vitro evaluation for the inhibition of potassium-contracted rabbit aorta strips by vasorelaxant assay.
# Format: functional
# How it was run: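 Rabbit thoracic aorta strips contracted with potassium chloride (100 mM) in the presence of calcium. IC50 taken as the drug concentration giving 50% relaxation of the contraction, reported with 95% confidence intervals.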
row,Compound,IC50
1,COC(=O)C1=C(C)NC(C)=C(C(=O)OC)C1c1ccccc1[N+](=O)[O-] [NIFEDIPINE],2 nM
